Reference: ChEMBL document CHEMBL1151937, “Synthesis and evaluation of an acyl-chain unsaturated analog of the Th2 biasing, immunostimulatory glycolipid, OCH” (Bioorg Med Chem Lett, 2009)
Active and inactive are the calls of the source. The calls are words filed in the database; no cut-off is given here.

How the values were obtained:
Format in all cases: functional, cell-based
[1] = system: Splenocyte; experiment: Stimulation of IFN-gamma production in C57BL/6 mouse splenocytes after 48 hrs by ELISA
In short: (§1)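 C57BL/6 mouse splenocytes cultured 48 h with lipid over a range of concentrations; IL-4 and IFNγ measured in culture supernatants by standard sandwich ELISA. Values are means of duplicate wells.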

[2] = system: Splenocyte; experiment: Stimulation of IL4 production in C57BL/6 mouse splenocytes after 48 hrs by ELISA; in short: as §1
[3] = system: Splenocyte; experiment: Stimulation of mouse splenocyte proliferation by [3H]thymidine after 48 hrs by incorporation assay
In short: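 Mouse splenocytes exposed to lipid at varying concentrations; proliferation read out as tritiated thymidine incorporation. Values are means of duplicate wells.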

[4] = system: iNKT; experiment: Stimulation of human iNKT cell proliferation

Structure (SMILES): CCCCCCCCCCCCCCCCCCCC(=O)N[C@@H](CO[C@H]1O[C@H](CO)[C@H](O)[C@H](O)[C@H]1O)[C@H](O)CCCCCC
- Activity [1]: inactive
- Activity [2]: inactive
- Activity [3]: Active
- Activity [4]: inactive

Structure (SMILES): CCCCC/C=C\C/C=C\CCCCCCCCCC(=O)N[C@@H](CO[C@H]1O[C@H](CO)[C@H](O)[C@H](O)[C@H]1O)[C@H](O)CCCCCC
- Activity [1]: Active
- Activity [2]: Active
- Activity [3]: Active
- Activity [4]: inactive

Structure (SMILES): CCCCC/C=C\C/C=C\CCCCCCCCCC(=O)N[C@@H](CO[C@H]1O[C@H](CO)[C@H](O)[C@H](O)[C@H]1O)[C@H](O)[C@H](O)CCCCCCCCCCCCCC
- Activity [3]: Active
- Activity [4]: Active

Structure (SMILES): CCCCCCCCCCCCCCCCCCCCCCCC(=O)N[C@@H](CO[C@H]1O[C@H](CO)[C@H](O)[C@H](O)[C@H]1O)[C@H](O)[C@H](O)CCCCC
- Activity [3]: Active
- Activity [4]: Active

Structure (SMILES): CCCCCCCCCCCCCCCCCCCC(=O)N[C@@H](CO[C@H]1O[C@H](CO)[C@H](O)[C@H](O)[C@H]1O)[C@H](O)[C@H](O)CCCCC
- Activity [1]: inactive
- Activity [2]: inactive
- Activity [3]: Active
- Activity [4]: inactive
